In the library only some 2.2% were active in any assay of this set; here they are far more common.
697 NFkB inh = inhibitors of the PMA/ionomycin-induced NF-kB reporter in 697 B cells; 697 B-cell NF-kB luciferase reporter, 16 h; inhibition, % at 4 µM; actives 0.33% (n = 330,000); in the data active = inhibition above about 35%
NR2E3 ag-1 = agonists of human NR2E3 nuclear receptor; inhibition of corepressor binding, % at 3.98 µM; actives 0.35% (n = 360,000); CHO-S Gal4-NCOR/VP16-NR2E3 two-hybrid, luciferase; AID 602229;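 active = inhibition above the mean of all tested compounds plus 3 SD, cut at about 70% in these data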;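 note: 0% = DMSO with NR2E3 transfected cells and 100% = cells lacking NR2E3 construct; higher means lower luciferase signal from less NR2E3 corepressor binding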
Target sequence (Q9Y5X4 whole entry, looked up, the tested form may be a part): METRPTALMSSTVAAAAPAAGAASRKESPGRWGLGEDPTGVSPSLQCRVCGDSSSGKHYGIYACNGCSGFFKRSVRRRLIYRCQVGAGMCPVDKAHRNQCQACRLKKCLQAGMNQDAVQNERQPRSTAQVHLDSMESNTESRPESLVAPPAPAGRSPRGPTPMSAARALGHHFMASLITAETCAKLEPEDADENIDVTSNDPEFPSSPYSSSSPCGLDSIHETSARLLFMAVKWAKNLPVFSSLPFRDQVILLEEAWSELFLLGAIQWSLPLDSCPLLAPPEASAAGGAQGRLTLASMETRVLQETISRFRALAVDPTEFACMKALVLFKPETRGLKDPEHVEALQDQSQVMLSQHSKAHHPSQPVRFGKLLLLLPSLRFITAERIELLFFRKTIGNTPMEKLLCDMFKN
miR122 inh = miR-122 inhibition in Huh7 cells; Huh7 miR-122 Renilla luciferase sensor, 48 h; neutral wells = 0, positive control = 100; activation (reporter increase), % at 12.5 µM; actives 0.3% (n = 340,000); AID 602342;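 active = mean replicate activation score at least 90 and every replicate individually at or above 90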;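 note: higher luciferase means less miR-122 activity so hits act as miR-122 inhibitors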
FGF22 binding = binders of recombinant human FGF22 by thermal shift | activity (Tm shift, normalised), % at 9.99 µM | actives 1.5% (n = 340,000) | AID 651658 | SYPRO orange fluorescence; percent of sucrose octasulfate shift, DMSO zero | Q9HCT0;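 active = mean Tm shift, scaled 0 neutral to 100 positive control, at about 1.3% or above, every replicate too, limit read from the data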
NR2E3 ag-2 = NR2E3 (human) agonism; GST-NR2E3/biotin-RetCOR TR-FRET, 1536-well; Q9Y5X4; actives 0.12% (n = 320,000); AID 2300; inhibition of corepressor binding, % at 4.78 µM;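 active = percent inhibition above the cutoff of mean plus 3 SD of all tested compounds, set per screening campaign, cut at about 20% in these data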;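 note: 0% = DMSO wells and 100% = biotin wells as full block of FRET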
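Format: 1536-well format; test system: GST-NR2E3 and biotin-RetCOR proteins; read-out basis: percent inhibition of TR-FRET ratio; timing: 5 h incubation at 4 °C; detection: time-resolved FRET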
Jurkat NFkB inh = lowers PMA/ionomycin-induced NF-kB signal in Jurkat cells. PMA/ionomycin-induced NF-kB luciferase reporter, luminescence. inhibition, % at 4 µM. actives 0.53% (n = 330,000). AID 435003; in the data active = inhibition above about 50%
An asterisk follows results filed as active; nt = no result given; [ ] = another dose, or the depositor's remark.

SMILES	697 NFkB inh	NR2E3 ag-1	miR122 inh	FGF22 binding	NR2E3 ag-2	Jurkat NFkB inh
O=C1CC(c2cccc(F)c2)c2c(c3ccccc3[nH]c2=O)O1 (configuration not stated)	12	4	nt	43*	4	-2
Cn1c(=N)n(CC(=O)O)c2ccccc21	1	-23	6	nt	1	13
O=c1[nH]cc(CN2CCOCC2)c(=O)[nH]1	nt	-20	-1	43*	nt	nt
CCOc1ccc(-c2cc(CCCC(=O)NCCC(C)C)no2)cc1	27	-9	-1	0	-1	-25
O=C(Nc1ccc(O)cc1C(=O)O)c1ccc(NC(=O)c2ccco2)cc1	-4	-1	-10	2.1*	-3	3
Oc1ccc(Cl)cc1/C=C/c1ccc2cccc(O)c2n1	-79	-79	140*	0	nt	-29
CCCc1cc(=O)n2[nH]c(C(F)(F)F)nc2n1	0	-5	-1	43*	4	22
COc1ccccc1OC(C)C(=O)Nc1nc(-c2ccc(S(=O)(=O)N3CCOCC3)cc2)cs1 (configuration not stated)	-49	11	-2	nt	0	-8
C/C=C/c1ccc2c(c1)O[C@H](CN(C)S(=O)(=O)c1ccccc1)[C@H](C)CN([C@@H](C)CO)S2(=O)=O	nt	nt	268*[16.7 µM]	0	nt	nt
CS(=O)(=O)N1CCN(C(=O)c2csc3ccccc23)CC1	19	17	3	nt	3	5
Cc1cc(C)n2nc(SC(C)C(=O)N3CC(C)OC(C)C3)nc2n1 (configuration not stated)	-3	23	-2	43*	nt	-12
CCCc1nc(SCC(=O)Nc2cc(C)on2)c2ccccc2n1	6	22	-1	nt	1	-10
O=S(=O)(NC(=NCc1ccccc1)c1ccc(F)cc1)c1ccc(Cl)cc1	6	-7	148*	0	-1	-4
O=C(O)c1cccc(Cn2c(Cl)c(/C=N/NC(=O)c3ccccc3Cl)sc2=O)c1	10	-27	0	nt	2	-4
O=C(CCCCN1CCCCC1)c1ccccc1	2	-18	0	0	-1	2
C[C@H]1CN([C@@H](C)CO)C(=O)Cc2cc(N(C)C)ccc2O[C@@H]1CN(C)C	nt	nt	-3[16.7 µM]	0	nt	nt
COc1ccc(C2(O)CN(c3ccc(C)cc3)C3=[N+]2CCCC3)cc1 (configuration not stated)	7	-8	nt	43*	-2	-8
C[C@@H]1CN([C@H](C)CO)C(=O)Cc2cc(NC(=O)Nc3ccccc3)ccc2O[C@@H]1CN(C)S(C)(=O)=O	nt	nt	-4[16.7 µM]	0	nt	nt
CC(=Cc1ccccc1)C=C1SC(=S)N(CCCC(=O)Nc2ccc(C(=O)O)c(O)c2)C1=O	nt	-5	-7	2.6*	nt	nt
COc1ccc(-c2[nH]ncc2[C@@H]2C[C@H]3CN(Cc4ccccc4C)C(=O)[C@]34CCCN24)cc1	2	15	nt	43*	0	-7
O=C(CCn1nnc2ccccc21)N/N=C\Cc1ccccc1	8	7	nt	43*	6	1
CCCCN1C(=O)N(C)C2NC(=O)NC21 (configuration not stated)	-42	-8	-13	nt	9	-15
NS(=O)(=O)c1ccc(CCNC(=O)c2ccc(Br)s2)cc1	3	1	nt	43*	2	-17
CNCCOc1nc(N2CCOCC2)nc(C)c1[N+](=O)[O-]	9	-33	-1	0	2	-11
CN(C)c1nc(N(C)C)nc(N2CCCCC2)n1	-5	-2	-10	nt	-2	-17
Cc1ccc(-c2nnc(Nc3ccc4c(c3)OCO4)c3ccccc23)cc1S(N)(=O)=O	-5	-12	180*	0	-2	17
COc1ccc(C2=Nn3c(nnc3-c3ccccc3F)SC2)cc1OC1CCOC1 (configuration not stated)	-14	-43	44	0	nt	-19
C[C@@H]1CN([C@@H](C)CO)C(=O)c2cc(NC(=O)CCCN(C)C)ccc2O[C@@H](C)CCCCO[C@@H]1CN(C)C(=O)NC1CCCCC1	nt	nt	-1[16.7 µM]	0	nt	nt
C[C@H]1CN([C@@H](C)CO)C(=O)c2cc(NS(=O)(=O)c3ccc(Cl)cc3)ccc2O[C@H]1CN(C)Cc1ccncc1	nt	nt	-2[16.7 µM]	0	nt	nt
